pIC50, pKi: −log10 of the molar value. Active and inactive are the calls of the source. The calls are words filed in the database; no cut-off is given here.
Experiments:
[1] = Selectivity ratio of Ki for human liver cathepsin L to Ki for human erythrocytes calpain-1
[2] = Selectivity ratio of Ki for human liver cathepsin B to Ki for human erythrocytes calpain-1
Homo sapiens [3] = species on record: Homo sapiens; assay: Selectivity ratio of Ki for recombinant human procathepsin K expressed in Escherichia coli to Ki for human erythrocytes calpain-1
Method in brief: (§1)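 Ki ratios from kinetic fluorescence assays. Cathepsins B (0.25 nM), L (1 nM), K (3 nM) and S (0.5 nM) in MES buffer at pH 6.0. All at room temperature; Ki by Cheng-Prusoff.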

[4] = target: T1, Calpain-1 catalytic subunit (Homo sapiens) (UniProt P07384); assay: Inhibition of human erythrocytes calpain-1 using Suc-Leu-Tyr-AMC as substrate in presence of up to 10 mM glutathione by kinetic fluorescence assay
T1 sequence (whole entry): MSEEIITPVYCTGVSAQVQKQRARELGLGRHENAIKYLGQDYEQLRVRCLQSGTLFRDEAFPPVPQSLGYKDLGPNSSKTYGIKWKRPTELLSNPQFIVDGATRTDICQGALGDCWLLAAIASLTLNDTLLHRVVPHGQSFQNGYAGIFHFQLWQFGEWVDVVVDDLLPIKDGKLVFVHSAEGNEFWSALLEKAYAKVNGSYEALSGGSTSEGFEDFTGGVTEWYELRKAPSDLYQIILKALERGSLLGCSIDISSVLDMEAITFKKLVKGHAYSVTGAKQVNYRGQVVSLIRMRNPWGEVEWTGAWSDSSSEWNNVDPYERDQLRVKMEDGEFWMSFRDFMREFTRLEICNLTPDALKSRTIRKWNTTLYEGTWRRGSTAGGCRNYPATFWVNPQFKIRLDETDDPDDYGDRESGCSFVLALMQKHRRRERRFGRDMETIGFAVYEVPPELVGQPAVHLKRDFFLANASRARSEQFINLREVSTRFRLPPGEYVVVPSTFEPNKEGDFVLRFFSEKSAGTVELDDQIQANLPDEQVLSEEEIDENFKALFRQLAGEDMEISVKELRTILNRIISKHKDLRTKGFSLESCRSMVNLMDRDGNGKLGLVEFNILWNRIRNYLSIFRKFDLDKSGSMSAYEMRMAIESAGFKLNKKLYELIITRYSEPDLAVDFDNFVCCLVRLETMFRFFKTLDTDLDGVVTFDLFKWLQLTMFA

[5] = target: T2, Calpain-1 catalytic subunit (Rattus norvegicus, UniProt P97571); assay: (§2) Inhibition of calpain-1 in rat hippocampal slices assessed as prevention of NMDA-induced spectrin cleavage preincubated for 30 mins followed by NMDA addition measured after 5 hrs by Western blot analysis
T2 sequence (P97571 whole entry): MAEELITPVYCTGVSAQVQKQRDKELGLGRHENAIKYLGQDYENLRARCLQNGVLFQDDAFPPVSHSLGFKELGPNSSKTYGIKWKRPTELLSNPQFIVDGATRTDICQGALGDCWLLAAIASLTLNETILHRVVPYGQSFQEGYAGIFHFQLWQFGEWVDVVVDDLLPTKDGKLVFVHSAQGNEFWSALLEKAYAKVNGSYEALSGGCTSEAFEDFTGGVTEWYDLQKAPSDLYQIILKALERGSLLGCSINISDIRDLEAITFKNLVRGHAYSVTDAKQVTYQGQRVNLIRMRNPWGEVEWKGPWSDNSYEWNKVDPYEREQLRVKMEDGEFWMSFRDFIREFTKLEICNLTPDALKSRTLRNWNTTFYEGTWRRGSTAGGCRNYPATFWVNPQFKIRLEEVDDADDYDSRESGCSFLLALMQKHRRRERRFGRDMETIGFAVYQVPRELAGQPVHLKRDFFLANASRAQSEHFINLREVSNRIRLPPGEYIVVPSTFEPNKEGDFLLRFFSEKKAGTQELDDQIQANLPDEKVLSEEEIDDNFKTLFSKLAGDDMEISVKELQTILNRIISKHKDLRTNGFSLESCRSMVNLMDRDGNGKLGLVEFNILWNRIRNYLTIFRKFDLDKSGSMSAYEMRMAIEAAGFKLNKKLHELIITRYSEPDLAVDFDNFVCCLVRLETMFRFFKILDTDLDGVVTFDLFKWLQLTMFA
Method in brief: (§3)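 Organotypic rat hippocampal slice cultures kept 6–8 days in 2% serum medium; 30 min inhibitor pre-incubation, then 10 µM NMDA for 5 h at 34°C, 5% CO2. Slices lysed; 150/145 kDa spectrin breakdown products quantified by densitometric Western blot with anti-spectrin alpha chain antibody.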

[6] = target: T3, Calpain-1 catalytic subunit (Homo sapiens, UniProt P07384); assay: Inhibition of human erythrocytes calpain-1 using Suc-Leu-Tyr-AMC as substrate by kinetic fluorescence assay; settings: read-out: Ki
T3 sequence (P07384 whole entry): T1 sequence (whole entry)

[7] = Thiol reactivity using recombinant human full length 13C-labeled La antigen (100 to 324 residues) expressed in Escherichia coli BL21(DE3) by ALARM NMR
Homo sapiens [8] = species on record: Homo sapiens; assay: Selectivity ratio of Ki for recombinant human cathepsin S expressed in Escherichia coli to Ki for human erythrocytes calpain-1; method in brief: as §1
[9] = target: T4, Calpain-1 catalytic subunit (Rattus norvegicus) (UniProt P97571); assay: as §2; method in brief: as §3
T4 sequence (whole entry): T2 sequence (P97571 whole entry)

[10] = target: T5, Carbonyl reductase [NADPH] 1 (Homo sapiens, UniProt P16152); assay: Drug level in human hepatocytes treated with [3H]-labeled N-(4-Amino-3,4-dioxo-1-phenylbutan-2-yl)-2-(3-(4-fluorophenyl)-1H-pyrazol-1-yl)nicotinamide assesseed as cytosolic carbonyl reductase-mediated compound formation; assay type: ADME, cell-based
T5 sequence (P16152 whole entry): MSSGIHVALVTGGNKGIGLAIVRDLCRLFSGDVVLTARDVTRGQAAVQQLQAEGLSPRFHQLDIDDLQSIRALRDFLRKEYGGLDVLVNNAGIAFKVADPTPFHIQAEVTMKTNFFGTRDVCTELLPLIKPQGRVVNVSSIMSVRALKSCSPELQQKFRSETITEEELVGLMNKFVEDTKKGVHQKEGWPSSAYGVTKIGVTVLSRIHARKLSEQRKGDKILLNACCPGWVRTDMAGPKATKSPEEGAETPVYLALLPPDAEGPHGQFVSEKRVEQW

[11] = Drug level in monkey blood treated with [3H]-labeled N-(4-Amino-3,4-dioxo-1-phenylbutan-2-yl)-2-(3-(4-fluorophenyl)-1H-pyrazol-1-yl)nicotinamide assesseed as cytosolic carbonyl reductase-mediated compound formation; assay type: ADME, Macaca mulatta; settings: rhesus monkey, cytosol
[12] = Drug level in monkey hepatocytes treated with [3H]-labeled N-(4-Amino-3,4-dioxo-1-phenylbutan-2-yl)-2-(3-(4-fluorophenyl)-1H-pyrazol-1-yl)nicotinamide assesseed as cytosolic carbonyl reductase-mediated compound formation; assay type: ADME, cell-based, Macaca mulatta; settings: rhesus monkey
[13] = target: T5, Carbonyl reductase [NADPH] 1; assay: Drug level in human blood treated with [3H]-labeled N-(4-Amino-3,4-dioxo-1-phenylbutan-2-yl)-2-(3-(4-fluorophenyl)-1H-pyrazol-1-yl)nicotinamide assesseed as cytosolic carbonyl reductase-mediated compound formation; assay type: ADME; settings: cytosol
Rattus norvegicus [14] = assay: Neuroprotective activity in Fisher rat assessed as effect on rapid eye movement time at 10 mg/kg administered via oral gavage measured after 8 hrs at the beginning of 12 hr light period by EEG analysis relative to control; assay type: functional
Method in brief: (§4)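 Male Fisher rats (250–330 g) fitted with frontal/occipital EEG electrodes under ketamine/pentobarbital. Dosed by gavage in Cremophor EL/Capmul PG8 (20:80) just before recording. EEG recorded for 8 h from the start of the light period, without food or water. Crossover design with alternate treatment one week later; each animal served as its own control. Results as % of vehicle.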

Rattus norvegicus [15] = assay: Neuroprotective activity in Fisher rat assessed as effect on latency in rapid eye movement at 10 mg/kg administered via oral gavage measured for 8 hrs at the beginning of 12 hr light period by EEG analysis relative to control; assay type: functional; method in brief: as §4
Rattus norvegicus [16] = assay: Neuroprotective activity in Fisher rat assessed as effect on latency in rapid eye movement at 1 mg/kg administered via oral gavage measured for 8 hrs at the beginning of 12 hr light period by EEG analysis relative to control; assay type: functional; method in brief: as §4
[17] = target: T4, Calpain-1 catalytic subunit (Rattus norvegicus); assay: Inhibition of calpain-1 in rat hippocampal slices assessed as prevention of amyloid beta(1-42) globulomer-induced synaptic deficits at 10 nM co-administered with amyloid beta(1-42) globulomer […] by Schaffer collateral analysis; settings: in the assay text read “after 1 day” for “after 1 hr”
Method in brief: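 Hippocampal slices from 9–10-day-old Wistar rats cultured 15–18 days; 82 nM Aβ1-42 globulomer added to medium 1 day before recording, with compound co-applied; vehicle-only group included. Slices moved to interface chamber perfused with aCSF ≥1 h before recording; input/output after Schaffer collateral stimulation; 2-way repeated-measures ANOVA, Holm-Sidak.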

[18] = target: T4, Calpain-1 catalytic subunit (Rattus norvegicus); assay: Inhibition of calpain-1 in rat hippocampal slices assessed as prevention of NMDA-induced tau cleavage preincubated for 30 mins followed by NMDA addition measured after 5 hrs by Western blot analysis
Method in brief: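 Same slice protocol: rat hippocampal organotypic cultures, 30 min inhibitor pre-incubation, 10 µM NMDA for 5 h at 34°C, 5% CO2; lysates probed by densitometric Western blot for the 17 kDa tau cleavage fragment using anti-Tau 1 antibody.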

Rattus norvegicus [19] = assay: Neuroprotective activity in Fisher rat assessed as effect on rapid eye movement time at 3 mg/kg administered via oral gavage measured after 8 hrs at the beginning of 12 hr light period by EEG analysis relative to control; assay type: functional; method in brief: as §4
Rattus norvegicus [20] = assay: Neuroprotective activity in sc dosed Sprague-Dawley rat assessed as increase in microdialysate acetylcholine levels in medial prefrontal cortex measured every 20 mins by HPLC analysis; assay type: functional, organism-based
Method in brief: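 Male Sprague-Dawley rats (290–320 g) implanted with medial prefrontal cortex microdialysis probes. Perfusion with Ringer solution containing 1 µM neostigmine at 1.5 µL/min. Twenty-minute fractions collected, six before and six after 1, 3 or 10 mg/kg s.c. (ethanol/PEG400/water vehicle). Acetylcholine measured by HPLC with an enzyme reactor and electrochemical detection, expressed as % of baseline.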

Rattus norvegicus [21] = assay: Neuroprotective activity in Fisher rat assessed as effect on rapid eye movement sleep pattern administered via oral gavage measured after 8 hrs at the beginning of 12 hr light period by EEG analysis; assay type: functional; method in brief: as §4
Rattus norvegicus [22] = assay: Neuroprotective activity in Wistar rat assessed as protection against scopolamine-induced cognitive impairment at 1 to 3 mg/kg, sc administered prior to scopolamine induction measured after 24 hrs; assay type: functional, organism-based
Method in brief: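 Scopolamine 0.1 mg/kg s.c., with test compound given s.c. beforehand in ethanol/PEG400/water (20:30:50). Single step-through passive avoidance training: 2 min habituation in the lit compartment, then a 0.5 mA, 2 s footshock on entering the dark side. Latency to enter the dark compartment measured 24 h later; n=14–47/group.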

Rattus norvegicus [23] = assay: Neuroprotective activity in Fisher rat assessed as effect on latency in rapid eye movement at 3 mg/kg administered via oral gavage measured for 8 hrs at the beginning of 12 hr light period by EEG analysis relative to control; assay type: functional; method in brief: as §4
[24] = Inhibition of human liver cathepsin L using Z-Phe-Arg-AMC as substrate by kinetic fluorescence assay
Cathepsin S = Cathepsin S (Homo sapiens, UniProt P25774); assay: Inhibition of human cathepsin S expressed in Escherichia coli using Z-Val-Val-Arg-AMC as substrate by kinetic fluorescence assay
Chain of Cathepsin S (P25774 whole entry): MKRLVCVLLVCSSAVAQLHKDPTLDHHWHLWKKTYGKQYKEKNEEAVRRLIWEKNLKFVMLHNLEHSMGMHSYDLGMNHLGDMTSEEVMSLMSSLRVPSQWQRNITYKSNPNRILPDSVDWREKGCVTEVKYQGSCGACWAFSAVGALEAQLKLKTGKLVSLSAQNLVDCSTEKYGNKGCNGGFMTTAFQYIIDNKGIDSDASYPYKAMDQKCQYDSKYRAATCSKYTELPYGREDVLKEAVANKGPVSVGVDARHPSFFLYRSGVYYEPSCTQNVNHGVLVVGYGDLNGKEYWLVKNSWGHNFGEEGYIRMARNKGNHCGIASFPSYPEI

| Compound | Ratio Ki [1] | Ratio Ki [2] | Ratio Ki (Homo sapiens [3]) | inhibition [4] | pIC50 [5] | pKi [6] | Thiol reactivity [7] | Ratio Ki (Homo sapiens [8]) | fIC50 [9] [nM] | pKi [24] | pKi (Cathepsin S) | other results |
| --- | --- | --- | --- | --- | --- | --- | --- | --- | --- | --- | --- | --- |
| CCN(CC)Cc1ccc(-c2ccn(-c3ncccc3C(=O)NC(Cc3ccccc3)C(=O)C(N)=O)n2)cc1 (configuration not stated) | 3 | <1 | < 1 | Active | < 5.00 | 7.00 | Metabolite not detected | 69 |  |  |  |  |
| NC(=O)C(=O)C(Cc1ccccc1)NC(=O)c1cccnc1-n1cc2ccccc2n1 (configuration not stated) | 124 | 6 | 6 | Active | 5.49 | 7.34 | Metabolite not detected | 51 | 288 |  |  |  |
| NC(=O)C(O)C(Cc1ccccc1)NC(=O)c1cccnc1-n1ccc(-c2ccc(F)cc2)n1 (configuration not stated) |  |  |  |  |  |  |  |  |  |  |  | Drug metabolism [10]: Metabolite_Detected; Drug metabolism [11]: Metabolite_Detected; Drug metabolism [12]: Metabolite_Detected; Drug metabolism [13]: Metabolite_Detected |
| NC(=O)C(=O)C(Cc1ccccc1)NC(=O)c1cccnc1-n1ccc(-c2ccc(F)cc2)n1 (configuration not stated) |  |  |  | Active | 6.23 | 7.47 |  |  | 41 |  |  | Activity (Rattus norvegicus [14]): 125%; Activity (Rattus norvegicus [15]): 80%; Activity (Rattus norvegicus [16]): 100%; inhibition [17]: Active; fIC50 [18]: 46 nM; Activity (Rattus norvegicus [19]): 131%; Activity (Rattus norvegicus [20]): Dose-dependent effect; Activity (Rattus norvegicus [21]): Dose-dependent effect; Activity (Rattus norvegicus [22]): Active; Activity (Rattus norvegicus [23]): 99% |
| CCN(CC)Cc1ccc(/C=C/c2ncccc2C(=O)NC(Cc2ccccc2)C(=O)C(N)=O)cc1 (configuration not stated) |  |  |  |  |  | 6.96 |  |  |  | 6.69 | < 5.00 |  |
| NC(=O)C(=O)C(Cc1ccccc1)NC(=O)c1cccnc1N1CCC(c2ccccc2)C1 (configuration not stated) |  |  |  |  |  | 6.90 |  |  |  | 7.41 | 5.75 |  |
| NC(=O)C(=O)C(Cc1ccccc1)NC(=O)c1cccnc1N1CCN(c2ccccc2)CC1 (configuration not stated) |  |  |  |  |  | 6.60 |  |  |  | 6.31 | 5.14 |  |
| NC(=O)C(=O)C(Cc1ccccc1)NC(=O)c1cccnc1-n1ccc(-c2ccccc2)n1 (configuration not stated) |  |  |  | Active | 6.01 | 7.74 |  |  | 39 |  |  |  |
| NC(=O)C(=O)C(Cc1ccccc1)NC(=O)c1cccnc1-n1ccc(-c2cccc(C(F)(F)F)c2)n1 (configuration not stated) | >300 | 17 | 28 | Active | 5.29 | 7.40 | Metabolite not detected | > 500 | 155 |  |  |  |
